Tests used:
[1] = test system: Trypanosoma brucei brucei; test: Antitrypanosomal activity against Trypanosoma brucei brucei Lister 427 blood stream form by Alamar blue assay; format: functional; settings: read-out: ED50 (the source's name)
How it was run: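 Bloodstream-form Lister 427 grown at 37 °C, 5% CO2 in HMI-9 with neomycin pressure (T7 polymerase and tetracycline repressor lines), fetal calf serum 10%, folate not reduced. Exposed to increasing inhibitor concentrations. Viability read by Alamar blue. ED50 taken from dose–response plots. Three separate determinations, each in quadruplicate (n = 12).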

Pteridine reductase 1 = molecular target: T1, Pteridine reductase 1 (Leishmania major, UniProt Q01782); test: Inhibition of Leishmania major recombinant PTR1
T1 sequence (Q01782 whole entry): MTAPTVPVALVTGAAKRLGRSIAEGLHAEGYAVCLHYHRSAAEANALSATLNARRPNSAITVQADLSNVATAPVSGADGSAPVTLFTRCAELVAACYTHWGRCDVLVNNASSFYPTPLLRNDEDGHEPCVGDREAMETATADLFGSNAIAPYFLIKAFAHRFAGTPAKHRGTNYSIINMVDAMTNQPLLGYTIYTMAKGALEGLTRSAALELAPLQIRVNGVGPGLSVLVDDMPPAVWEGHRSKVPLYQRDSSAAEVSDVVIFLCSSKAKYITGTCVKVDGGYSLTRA
How it was run: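 Recombinant L. major PTR1, stored at 15 mg mL^-1 (stock) in 50 mM Tris-HCl, 250 mM NaCl, 20% glycerol, pH 7.5. Substrate was H2B, with a 10 mM stock in 0.1 M NaOH. Compound stocks were 100 mM in DMSO. IC50 came from dose–response fits corrected with Morrison's tight-binding equation. Ki was calculated from IC50 using the competitive-inhibition equation.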

[2] = Inhibition of Trypanosoma brucei recombinant PTR1
How it was run: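 Recombinant enzyme stored at 15 mg mL^-1 in 50 mM Tris-HCl, 250 mM NaCl, 20% glycerol, pH 7.5. Substrate was H2B, prepared as a 10 mM stock in 0.1 M NaOH. Compound stocks were 100 mM in DMSO. IC50 came from dose–response plots fitted with Morrison's tight-binding equation. Ki was calculated from IC50 assuming competitive inhibition.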

SMILES	EC50 [1]	Ki (Pteridine reductase 1)	Ki [2]
N#Cc1c(-c2ccc3c(c2)OCO3)[nH]c2nc(N)[nH]c(=O)c12	123 µM	2.6 µM	0.4 µM
N#Cc1c[nH]c2nc(N)[nH]c(=O)c12		> 27 µM	5.8 µM
N#Cc1c(-c2ccccc2)[nH]c2nc(N)[nH]c(=O)c12		> 27 µM	0.71 µM
N#Cc1c(Br)[nH]c2nc(N)[nH]c(=O)c12		> 27 µM	3.9 µM
Nc1cc(NC2CC2)nc(N)n1		> 27 µM	> 35 µM
CC1=Nc2c(N)nc(N)nc2NC1(C)C		12 µM	> 35 µM
CCc1nc(N)nc(N)c1-c1ccc(Cl)cc1 [PYRIMETHAMINE]	26.6 µM		
Nc1cc(N)nc(N)n1		> 27 µM	> 35 µM
CCc1ccc(-c2[nH]c3nc(N)[nH]c(=O)c3c2C#N)cc1		16.4 µM	0.5 µM
CC(C)c1nc2nc(N)nc(N)c2nc1C(C)C		0.24 µM	3.3 µM
Nc1cc(SCc2ccccc2)nc(N)n1		0.6 µM	3.2 µM
Nc1nc(N)c2nc(-c3ccccc3)c(N)nc2n1		3.4 µM	1.2 µM
Nc1nc2[nH]ccc2c(=S)[nH]1		> 27 µM	> 35 µM
COc1ccc(CSc2cc(N)nc(N)n2)cc1		2.7 µM	18 µM
Cc1ccc(Sc2cc(N)nc(N)n2)cc1		27 µM	5.4 µM
Nc1nc2[nH]cc(CCc3ccccc3)c2c(=O)[nH]1		> 27 µM	
N#Cc1c(-c2cccc(C=O)c2)[nH]c2nc(N)[nH]c(=O)c12		4.2 µM	0.29 µM
COc1ccc(-c2[nH]c3nc(N)[nH]c(=O)c3c2C#N)cc1	274 µM	3.4 µM	0.36 µM
Nc1nc2c(c(=O)[nH]1)CC=N2 [7-DEAZAGUANINE]			> 35 µM

From ChEMBL document CHEMBL1156764, “Structure-based design of pteridine reductase inhibitors targeting African sleeping sickness and the leishmaniases” (J Med Chem, 2010)
